Experimental data pooled from the literature.
Each line is one published result; the experiments were not run side by side.
JAK1 JH1: Tyrosine-protein kinase JAK1, JH1 (JAK1, Homo sapiens, UniProt P23458)
JAK1: Tyrosine-protein kinase JAK1 (JAK1, Homo sapiens, UniProt P23458)
JAK1 JH2: Tyrosine-protein kinase JAK1, JH2 (JAK1, Homo sapiens, UniProt P23458)

SMILES | target | assay | test system | setting | measurement | value
CC(=O)C1=C(C)N(c2cccc(C(F)(F)F)c2)C(=O)N[C@@H]1c1ccc(C#N)nc1 | JAK1 JH1 | cell-free assay, competition with immobilised ligand | – | 1 µM | remaining binding | 85.9%
O=C1Nc2ccc(Cl)cc2C1=Cc1cc(Cl)c(O)c(Cl)c1 | JAK1 | cell-free assay | – | 0.5 µM | remaining signal | 103%
O=C(N1CCS(=O)(=O)CC1)N1C[C@H](c2ccc(OC(F)(F)F)cc2)C[C@H](c2nc(C3CC3)no2)C1 | JAK1 JH2 | cell-free assay, competition with immobilised ligand | – | 1 µM | remaining binding | 100%
COc1cc2nccc(Oc3ccc(NC(=O)c4c5n(n(-c6ccc(F)cc6)c4=O)CCCC5)cc3)c2cc1OC | JAK1 | enzyme activity, inhibitor | – | 0.1 µM | inhibition | -5%
CN(CCCC(F)(F)F)c1nccc(-c2cnn3ncccc23)n1 | JAK1 JH1 | cell-free assay, competition with immobilised ligand | – | 1 µM | remaining binding | 100%
O=c1nc(-c2ccccn2)sc2ccccc12 | JAK1 JH2 | binding, competition with immobilised ligand | – | 1 µM | remaining binding | 86%
CCN(CC)CCNC(=O)c1c(C)[nH]c(/C=C2\C(=O)Nc3ccc(F)cc32)c1C | JAK1 | cell-free assay | – | 0.5 µM | remaining signal | 71.9%
CC/C(=N\NC(=O)NCc1cccc(O)c1)c1ccc(O)c(C)c1O | JAK1 | enzyme activity, inhibitor | – | 0.1 µM | inhibition | 3.4%
CS(=O)(=O)c1cc(C2(NC(=O)c3cncc4c3cnn4-c3ccc(F)cc3)CC2)ccn1 | JAK1 JH1 | cell-free assay, competition with immobilised ligand | – | 1 µM | remaining binding | 96%
Cc1sc(C(=O)NC2COC2)cc1-n1cc(NC(=O)Nc2c(F)cccc2Cl)cn1 | JAK1 | enzyme activity, inhibitor | – | 10 µM | remaining activity | 72.2%
CC(C)(C)c1nc2c(s1)c1nc(N)ncc1c1ccc(NS(=O)(=O)c3c(F)cccc3F)c(F)c12 | JAK1 | enzyme activity, inhibitor, radiometric | – | 1 µM | remaining activity | 90%
CC(C)(O)[C@H]1CC[C@H](Nc2ccc3ncc(-c4cccc(C(F)(F)F)c4)n3n2)CC1 | JAK1 | enzyme activity, inhibitor | – | 1 µM | remaining activity | 82.4%
O=C(CSc1nc2nccnc2c(=O)n1CCc1ccccc1)Nc1nccs1 | JAK1 | enzyme activity, inhibitor | – | 10 µM | inhibition | 1%
N[C@H]1CCN(c2nccc(-c3cnn4ncccc34)n2)C1 | JAK1 | binding | – | 1 µM | remaining binding | 60%
COc1cc2ncnc(Nc3ccc(Oc4ccccc4)cc3C)c2cc1OC | JAK1 | enzyme activity, inhibitor | – | 1 µM | inhibition | -5%
c1cnn2ncc(-c3ccnc(N4CCC45COC5)n3)c2c1 | JAK1 JH1 | cell-free assay | – | 1 µM | remaining signal | 95%
c1nc2c(Nc3ccc4c(c3)OCCO4)nc(Nc3ccc4c(c3)OCCO4)nc2[nH]1 | JAK1 JH2 | enzyme activity, inhibitor | – | 10 µM | activity vs control | 2.5%
CN(C)C(=O)Cn1cc(-c2nc(C3(c4ccc(-c5cnc(N)nc5)cc4)CC3)no2)cn1 | JAK1 JH2 | cell-free assay, competition with immobilised ligand | – | 1 µM | remaining binding | 100%
CN(C)C1CCN(CC#Cc2nn(C3CCCC3)c3nc(NCc4ccccc4)ncc23)C1 (stereo not shown) | JAK1 | enzyme activity, inhibitor, FRET | – | 10 µM | inhibition | 2%
N#CCCc1ccc2c(c1)-c1[nH]c3ccc([N+](=O)[O-])cc3c1CC(=O)N2 | JAK1 | cell-free assay | – | 0.5 µM | remaining signal | 91.9%
Cc1c[nH]c2nccc(Oc3c(F)cc(Nc4cc(Cl)nc(N)n4)cc3F)c12 | JAK1 JH1 | cell-free assay, competition with immobilised ligand | – | 0.1 µM | remaining binding | 80%
CNc1cc(Oc2cc(C(=O)Nc3cc(N4CCN(C)CC4)cc(C(F)(F)F)c3)ccc2C)ncn1 | JAK1 JH2 | target engagement in cells, inhibitor, chemoproteomics | Huh-7 | 1 µM | inhibition | -25.7%
